Several values for one entry are separate records, joined by “and”; a condition that tells them apart may be missing. Equal values may be shown once. Activity calls are given as the source filed them. No cut-off for these calls is given here.
Experiments:
[1] = biological target: T1, 5-demethoxyubiquinone hydroxylase, mitochondrial (Homo sapiens) (UniProt Q99807); experiment: Inhibition of COQ7 in human HeLa cells assessed as DMQ10 level per well at 10 uM after 2 days by HPLC analysis relative to control; assay type: cell-based; set-up: scale not given: the % may be the effect or the level left
T1 sequence (whole entry): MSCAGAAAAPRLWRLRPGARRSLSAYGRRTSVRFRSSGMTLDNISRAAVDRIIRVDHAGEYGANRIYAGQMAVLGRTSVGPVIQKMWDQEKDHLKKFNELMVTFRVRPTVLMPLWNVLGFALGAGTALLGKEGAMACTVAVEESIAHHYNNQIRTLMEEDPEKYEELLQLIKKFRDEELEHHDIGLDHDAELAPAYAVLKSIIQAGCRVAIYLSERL
Summary of the method: (§1)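 HeLa cells cultured overnight, then exposed 48 hr to compound (single 30 µM screen, 10 µM, or graded doses); 0.5-1.0% DMSO controls. Quinones extracted with ethanol/n-hexane after K3Fe(CN)6 oxidation and UQ9 internal standard, then resolved by C18 HPLC with UV at 275 nm. DMQ10 and UQ10 reported as ng/well and DMQ10 as % of total quinone; mean of duplicates.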

[2] = biological target: T1, 5-demethoxyubiquinone hydroxylase, mitochondrial (Homo sapiens); experiment: Inhibition of COQ7 in human C3A cells assessed as DMQ10 level per well at 10 uM after 1 day by HPLC analysis (reference value: 7.4 ng); assay type: cell-based
Summary of the method: (§2)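 Cells (2 or 4 x 10^5/well) cultured overnight, then exposed 24 hr to compound at 10 µM; DMSO controls. Cells suspended in PBS with 5% K3Fe(CN)6, 0.12 µg UQ9 added as internal standard, quinones extracted in ethanol/n-hexane (2:5). Reverse-phase C18 HPLC, isocratic diisopropyl ether/methanol (1:9), 30 °C, UV 275 nm; DMQ10 at 10.2 min. DMQ10 reported as ng/well and % of total quinone; duplicate wells.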

C3A [3] = experiment: Growth inhibition of human C3A cells after 3 days in presence of 10 mM 2-DG by cell-titer-Glo assay; assay type: functional; conditions: 72 h
Summary of the method: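 C3A cells in EMEM + 10% FBS with 10 mM 2-deoxyglucose in the medium to block glycolysis. Pre-cultured 24 hr, then exposed to graded compound concentrations for 3 further days. Viable cells quantified by CellTiter-Glo 2.0; GI50 by linear interpolation, mean of triplicates.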

[4] = biological target: T1, 5-demethoxyubiquinone hydroxylase, mitochondrial (Homo sapiens); experiment: Inhibition of COQ7 in human PC3 cells assessed as DMQ10 accumulation at 10 uM after 24 hrs by HPLC analysis relative to control; assay type: cell-based; set-up: scale not given: the % may be the effect or the level left; conditions: PC-3; summary of the method: as §2
[5] = biological target: T1, 5-demethoxyubiquinone hydroxylase, mitochondrial (Homo sapiens); experiment: Inhibition of COQ7 in human HeLa cells assessed as DMQ10 level per well at 10 uM after 1 day by HPLC analysis (reference value: 6.8 ng); assay type: cell-based; summary of the method: as §2
C3A [6] = experiment: Antiproliferative activity against human C3A cells at 10 uM assessed as increase in cell death incubated for 24 hrs and measured after 3 days
[7] = biological target: T1, 5-demethoxyubiquinone hydroxylase, mitochondrial (Homo sapiens); experiment: Inhibition of COQ7 in human HeLa cells assessed as UQ10 level per well at 10 uM after 2 days by HPLC analysis; assay type: cell-based; summary of the method: as §1
C3A [8] = experiment: Growth inhibition of human C3A cells assessed as growth inhibition after 3 days by cell-titer-Glo assay; assay type: functional; conditions: 72 h
Summary of the method: (§3)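 Cells pre-cultured 24 hr, then exposed to a range of compound concentrations for a further 3 days. Viable cells counted by CellTiter-Glo 2.0 luminescence; GI50 obtained by linear interpolation of concentration-response curves, mean of triplicates. Medium: DMEM + 10% FBS for HeLa and PANC-1, EMEM for C3A, F-12K for PC-3; 37 °C, 5% CO2.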

PC-3 = experiment: Cytotoxicity against human PC3 cells assessed as growth inhibition after 3 days by cell-titer-Glo assay; assay type: functional; conditions: PC-3, 72 h; summary of the method: as §3
PANC-1 = experiment: Growth inhibition of human PANC1 cells after 3 days by cell-titer-Glo assay; assay type: functional; conditions: PANC-1, 72 h; summary of the method: as §3
[9] = biological target: T1, 5-demethoxyubiquinone hydroxylase, mitochondrial (Homo sapiens); experiment: Inhibition of COQ7 in human HeLa cells assessed as DMQ10 level per well at 10 uM after 2 days by HPLC analysis; assay type: cell-based; summary of the method: as §1
[10] = biological target: T1, 5-demethoxyubiquinone hydroxylase, mitochondrial (Homo sapiens); experiment: Inhibition of COQ7 in human PANC1 cells assessed as DMQ10 accumulation at 10 uM after 24 hrs by HPLC analysis relative to control; assay type: cell-based; set-up: scale not given: the % may be the effect or the level left; conditions: PANC-1; summary of the method: as §2
HeLa = experiment: Growth inhibition of human HeLa cells assessed as growth inhibition after 3 days by cell-titer-Glo assay; assay type: functional; conditions: 72 h; summary of the method: as §3
WI-38 = experiment: (§4) Cytotoxicity against human WI38 cells assessed as growth inhibition after 4 days by cell-titer-Glo assay; assay type: cell-based; conditions: wi-38, 96 h, 96 h
Summary of the method: (§5)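 WI-38 normal fibroblasts grown in DMEM + 10% FBS at 37 °C, 5% CO2. Pre-cultured 24 hr, then exposed to compound at 0-30 µM for 4 days. Viability read by CellTiter-Glo 2.0; GI50 by linear interpolation of concentration-response curves, mean of triplicates.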

[11] = as §4; assay type: cell-based, WI-38; conditions: WI-38 cells; summary of the method: as §5
[12] = biological target: T1, 5-demethoxyubiquinone hydroxylase, mitochondrial (Homo sapiens); experiment: Inhibition of COQ7 in human HeLa cells assessed as DMQ10 accumulation at 30 uM after 2 days by HPLC analysis relative to control; assay type: cell-based; set-up: scale not given: the % may be the effect or the level left; summary of the method: as §1
[13] = biological target: T1, 5-demethoxyubiquinone hydroxylase, mitochondrial (Homo sapiens); experiment: Inhibition of COQ7 in human HeLa cells assessed as DMQ10 accumulation at 10 uM after 2 days by HPLC analysis relative to control; assay type: cell-based; set-up: scale not given: the % may be the effect or the level left; summary of the method: as §1
[14] = biological target: T1, 5-demethoxyubiquinone hydroxylase, mitochondrial (Homo sapiens); experiment: Inhibition of COQ7 in human HeLa cells assessed as DMQ10 accumulation at 5 uM after 2 days by HPLC analysis; assay type: cell-based; summary of the method: as §1
[15] = biological target: T1, 5-demethoxyubiquinone hydroxylase, mitochondrial (Homo sapiens); experiment: Inhibition of COQ7 in human PC3 cells assessed as DMQ10 accumulation at 10 uM after 1 day by HPLC analysis relative to control; assay type: cell-based; set-up: scale not given: the % may be the effect or the level left; conditions: PC-3; summary of the method: as §2
[16] = biological target: T1, 5-demethoxyubiquinone hydroxylase, mitochondrial (Homo sapiens); experiment: Inhibition of COQ7 in human HeLa cells assessed as DMQ10 accumulation at 10 uM after 1 day by HPLC analysis relative to control; assay type: cell-based; set-up: scale not given: the % may be the effect or the level left; summary of the method: as §2
[17] = biological target: T1, 5-demethoxyubiquinone hydroxylase, mitochondrial (Homo sapiens); experiment: Inhibition of COQ7 in human PANC1 cells assessed as DMQ10 accumulation at 10 uM after 1 day by HPLC analysis relative to control; assay type: cell-based; set-up: scale not given: the % may be the effect or the level left; conditions: PANC-1; summary of the method: as §2
[18] = biological target: T1, 5-demethoxyubiquinone hydroxylase, mitochondrial (Homo sapiens); experiment: Inhibition of COQ7 in human BxPC3 cells assessed as DMQ10 accumulation at 10 uM after 1 day by HPLC analysis relative to control; assay type: cell-based; set-up: scale not given: the % may be the effect or the level left; conditions: BXPC-3; summary of the method: as §2
[19] = biological target: T1, 5-demethoxyubiquinone hydroxylase, mitochondrial (Homo sapiens); experiment: Inhibition of COQ7 in human HeLa cells assessed as DMQ10 accumulation at 20 uM after 2 days by HPLC analysis; assay type: cell-based; summary of the method: as §1
[20] = biological target: T1, 5-demethoxyubiquinone hydroxylase, mitochondrial (Homo sapiens); experiment: Inhibition of COQ7 in human C3A cells assessed as DMQ10 accumulation at 10 uM after 1 day by HPLC analysis relative to control; assay type: cell-based; set-up: scale not given: the % may be the effect or the level left; summary of the method: as §2

Row | Activity [1] [%] | Activity [7] [ng] | Activity [9] [ng] | SMILES | GI50 at 96 h [11] [µM] | further results
1 | 52 | 12.2 | 13.2 | Oc1cc(-c2ccccc2)nn1-c1ccc(Cl)cn1 | 19 | Activity [2]: 7.8 ng; GI50 (C3A [3]): 6.1 µM; Activity [4]: 27.6%; Activity [5]: 7.9 ng; Activity (C3A [6]): inactive; GI50 (C3A [8]): 9 µM; GI50 (PC-3): > 12 µM; GI50 (PANC-1): > 12 µM; Activity [10]: 11.4%; GI50 (HeLa): > 12 µM; GI50 (WI-38): 19 µM
2 | 20.7 | 5.9 | 5.5 | Oc1cc(C2CCCCC2)nn1-c1ccccn1 | 9.1 | 
3 | 11 | 17.8 | 2.2 | CS(=O)(=O)c1ccc(-n2nc(-c3ccccc3)cc2O)nc1 | > 30 | 
4 | 42.9 | 8.8 | 6.6 | Oc1cc(CC2CCCCC2)nn1-c1ccccn1 | 17.5 | 
5 | 0 | 35.7 | 0 | Clc1cc(-c2ccccc2)nn1-c1ccccn1 | > 30 | 
6 | 0 | 33.7 | 0 | Oc1cc(-c2ccccc2)nn1-c1ccncc1 | > 30 | 
7 | 51.4 | 8.8 | 9.3 | Oc1cc(CCc2ccccc2)nn1-c1ccccn1 | 9.6 | 
8 | 10.8 | 14.8 | 1.8 | Oc1cc(-c2ccccc2)nn1-c1ccc(F)cn1 | 28.9 | 
9 | 10 | 23.4 | 2.6 | Nc1ccc(-n2nc(-c3ccccc3)cc2O)nc1 | > 30 | 
10 | 32.2 | 15.4 | 7.3 | Cc1ccc(-n2nc(-c3ccccc3)cc2O)nc1 |  | GI50 (C3A [3]): 20.2 µM; Activity [4]: 14%; Activity (C3A [6]): inactive; GI50 (C3A [8]): 18.5 µM; GI50 (PC-3): > 12 µM; GI50 (PANC-1): > 12 µM; Activity [10]: 8.7%; GI50 (HeLa): > 12 µM; GI50 (WI-38): 26.3 µM and > 12 µM
11 | 0 | 23.7 | 0 | Oc1cc(-c2ccccc2)nn1-c1cccnc1 | > 30 | 
12 | 32.4 | 12.1 | 5.8 | Oc1cc(C2CCCC2)nn1-c1ccccn1 | 12.7 | 
13 | 49.5 | 9.4 | 9.2 | Oc1cc(-c2ccccc2)nn1-c1ccc(C(F)(F)F)cn1 | 9.4 | 
14 | 7.1 | 17.1 | 1.3 | Oc1cc(-c2ccccc2)nn1-c1ccccn1 | 20.8 | Activity [12]: > 30%; Activity [13]: 19.3%
15 | 0 | 20.7 | 0 | Oc1cc(-c2ccccc2)nn1-c1ncccc1Cl | > 30 | 
16 | 0 | 28.5 | 0 | Oc1cc(-c2ccccc2)nn1-c1ccccc1 | > 30 | 
17 | 0 | 24.4 | 0 | Oc1cc(C2CCC2)nn1-c1ccccn1 | 25 | 
18 |  |  |  | Oc1c(I)cc(Cl)c2cccnc12 |  | Activity [14]: Active; Activity [15]: < 5%; Activity [16]: > 20%; Activity [17]: < 5%; Activity [18]: < 5%; Activity [19]: inactive; Activity [20]: > 20%
19 | 0 | 6.7 | 0 | COc1ccc(-n2nc(-c3ccccc3)cc2O)nc1 | 25.4 | 
20 | 0 | 22.7 | 0 | Oc1cc(-c2ccccc2)nn1-c1cc(Cl)ccn1 | > 30 | 

— ChEMBL document CHEMBL4613220, “Identification of small molecule inhibitors of human COQ7” (Bioorg Med Chem, 2020)
